In ChEMBL document CHEMBL5724801, “EUbOPEN Chemogenomics Library - Multiplex” (2024):
Values joined by “and” are separate entries in the source; they are usually repeats but may differ in a detail not shown here. Identical values can stand only once.

Test system: HEK-293T
Experiment: Multiplex assay against HEK293T
Format: toxicity, cell-based
Conditions: human
Summary of the method: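 Tubulin, mitochondrial-mass and membrane-permeability phenotypes are per cents of healthy-nucleus cells. Cells were gated by CellPathfinder machine learning into Hoechst high-intensity objects or normal cells, normal cells into healthy, pyknosed or fragmented nuclei, and pyknosed cells into mitotic or apoptotic. Before that, live cells stained at seeding with Hoechst33342, BioTracker Green Microtubule Cytoskeleton Dye, MitoTracker Red and Annexin V Alexa Fluor 680 were imaged on a CQ1 microscope at 37°C and 5% CO2 after compound addition.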

[1] = 12 h, 1 µM, compound concentration 1 uM
[2] = 12 h, 10 µM, compound concentration 10 uM
[3] = 24 h, 1 µM, compound concentration 1 uM
[4] = 24 h, 10 µM, compound concentration 10 uM
[5] = 48 h, 1 µM, compound concentration 1 uM
[6] = 48 h, 10 µM, compound concentration 10 uM

With `CC(C)(O)c1cnc(N2C[C@@]3(CCC[C@](C)(Cn4cnc5ccc(C#N)cc54)C3)OC2=O)cn1` [GSK2798745] the “Population Apoptotic (%)” value [1] was 8.76% and 9.45%, the “Population Fragmented Nuclei (%)” value [1] was 1.42% and 8.48% and the “Population Hoechst High Intensity Objects (%)” value [1] was 0%. The “Population Membrane Permeable-Phenotype (%)” value [1] was 0% and 4.17%, the “Population Mitochondria Different-Phenotype (%)” value [1] was 40% and 37.5% and the “Population Mitotic Cells (%)” value [1] was 91.24% and 90.55%. The “Population Normal (%)” value [1] was 100%, the “Population Pyknosed Nuclei (%)” value [1] was 38.92% and 76.97% and the “Total Cell Count” value [1] was 352 and 165. For the same compound, the “Population Apoptotic (%)” value [2] was 8.93% and 6.72%, the “Population Fragmented Nuclei (%)” value [2] was 1.58% and 0.69% and the “Population Healthy Nuclei (%)” value [2] was 45.43% and 17.24%. For the same compound, the “Population Hoechst High Intensity Objects (%)” value [2] was 0.63% and 0%, the “Population Membrane Permeable-Phenotype (%)” value [2] was 0% and the “Population Mitochondria Different-Phenotype (%)” value [2] was 36.11% and 20%. The “Population Mitotic Cells (%)” value [2] was 91.07% and 93.28%, the “Population Normal (%)” value [2] was 99.37% and 100% and the “Population Pyknosed Nuclei (%)” value [2] was 53% and 82.07%. For the same compound, the “Population Tubulin-Different-Phenotype (%)” value [2] was 24.31% and 48%, the “Total Cell Count” value [2] was 319 and 145 and the “Population Apoptotic (%)” value [3] was 18.02% and 17.31%. For the same compound, the “Population Fragmented Nuclei (%)” value [3] was 0.94% and 3.7%, the “Population Healthy Nuclei (%)” value [3] was 78.24% and 32.1% and the “Population Hoechst High Intensity Objects (%)” value [3] was 0%. For the same compound, the “Population Membrane Permeable-Phenotype (%)” value [3] was 2.88% and 0%, the “Population Mitochondria Different-Phenotype (%)” value [3] was 16.31% and 11.54% and the “Population Mitotic Cells (%)” value [3] was 81.98% and 82.69%. For the same compound, the “Population Normal (%)” value [3] was 100%, the “Population Tubulin-Different-Phenotype (%)” value [3] was 16.79% and 7.69% and the “Population Apoptotic (%)” value [4] was 17.91% and 14.14%. The “Population Fragmented Nuclei (%)” value [4] was 2.04% and 1.31%, the “Population Healthy Nuclei (%)” value [4] was 63.87% and 33.99% and the “Population Hoechst High Intensity Objects (%)” value [4] was 0%. For the same compound, the “Population Membrane Permeable-Phenotype (%)” value [4] was 0.8% and 0%, the “Population Mitochondria Different-Phenotype (%)” value [4] was 27.09% and 9.62% and the “Population Mitotic Cells (%)” value [4] was 82.09% and 85.86%. The “Population Normal (%)” value [4] was 100%, the “Population Pyknosed Nuclei (%)” value [4] was 34.1% and 64.71% and the “Population Tubulin-Different-Phenotype (%)” value [4] was 37.85% and 13.46%. The “Total Cell Count” value [4] was 393 and 153, the “Population Fragmented Nuclei (%)” value [5] was 2.32% and 3.45% and the “Population Healthy Nuclei (%)” value [5] was 86.2% and 69.4%. For the same compound, the “Population Hoechst High Intensity Objects (%)” value [5] was 0% and 1.28%, the “Population Membrane Permeable-Phenotype (%)” value [5] was 5.88% and 4.97% and the “Population Mitochondria Different-Phenotype (%)” value [5] was 16.75% and 31.68%. The “Population Mitotic Cells (%)” value [5] was 97.55% and 73.02%, the “Population Normal (%)” value [5] was 100% and 98.72% and the “Population Pyknosed Nuclei (%)” value [5] was 11.48% and 27.16%. For the same compound, the “Population Apoptotic (%)” value [6] was 12.84% and 15.85%, the “Population Fragmented Nuclei (%)” value [6] was 2.45% and 0.91% and the “Population Healthy Nuclei (%)” value [6] was 82.72% and 61.64%. For the same compound, the “Population Hoechst High Intensity Objects (%)” value [6] was 0.14% and 0%, the “Population Membrane Permeable-Phenotype (%)” value [6] was 8.39% and 0.74% and the “Population Mitochondria Different-Phenotype (%)” value [6] was 44.41% and 40%. The “Population Mitotic Cells (%)” value [6] was 87.16% and 84.15%, the “Population Normal (%)” value [6] was 99.86% and 100% and the “Population Pyknosed Nuclei (%)” value [6] was 14.83% and 37.44%.

For `Cn1ncnc1COc1nn2c(-c3cc(F)ccc3F)nnc2cc1C(C)(C)C`, the “Population Apoptotic (%)” value [1] was 8.93% and 7.56%, the “Population Fragmented Nuclei (%)” value [1] was 2.83% and 4.35% and the “Population Hoechst High Intensity Objects (%)” value [1] was 0%. The “Population Mitochondria Different-Phenotype (%)” value [1] was 29.79% and 46.15%, the “Population Mitotic Cells (%)” value [1] was 91.07% and 92.44% and the “Population Normal (%)” value [1] was 100%. For the same compound, the “Population Pyknosed Nuclei (%)” value [1] was 52.83% and 86.23%, the “Total Cell Count” value [1] was 318 and 138 and the “Population Apoptotic (%)” value [2] was 12.9% and 20.39%. For the same compound, the “Population Fragmented Nuclei (%)” value [2] was 0.72% and 5.3%, the “Population Healthy Nuclei (%)” value [2] was 43.73% and 16.67% and the “Population Hoechst High Intensity Objects (%)” value [2] was 0%. For the same compound, the “Population Mitotic Cells (%)” value [2] was 87.1% and 79.61%, the “Population Normal (%)” value [2] was 100% and the “Population Pyknosed Nuclei (%)” value [2] was 55.56% and 78.03%. For the same compound, the “Population Tubulin-Different-Phenotype (%)” value [2] was 22.95% and 27.27%, the “Total Cell Count” value [2] was 279 and 132 and the “Population Apoptotic (%)” value [3] was 10.85% and 17.5%. For the same compound, the “Population Fragmented Nuclei (%)” value [3] was 2.35% and 3.27%, the “Population Hoechst High Intensity Objects (%)” value [3] was 0% and the “Population Mitochondria Different-Phenotype (%)” value [3] was 20.12% and 10.71%. For the same compound, the “Population Mitotic Cells (%)” value [3] was 89.15% and 82.5%, the “Population Normal (%)” value [3] was 100% and the “Population Pyknosed Nuclei (%)” value [3] was 27.56% and 78.43%. The “Population Tubulin-Different-Phenotype (%)” value [3] was 23.17% and 10.71%, the “Population Apoptotic (%)” value [4] was 25.69% and 29.36% and the “Population Fragmented Nuclei (%)” value [4] was 1.85% and 4.23%. The “Population Hoechst High Intensity Objects (%)” value [4] was 0.52% and 0%, the “Population Mitochondria Different-Phenotype (%)” value [4] was 34.22% and 18.52% and the “Population Mitotic Cells (%)” value [4] was 74.31% and 70.64%. For the same compound, the “Population Normal (%)” value [4] was 99.48% and 100%, the “Population Pyknosed Nuclei (%)” value [4] was 28.76% and 76.76% and the “Population Tubulin-Different-Phenotype (%)” value [4] was 50.19% and 33.33%. For the same compound, the “Total Cell Count” value [4] was 381 and 142, the “Population Apoptotic (%)” value [5] was 9.38% and 21.84% and the “Population Fragmented Nuclei (%)” value [5] was 2.19% and 2.84%. For the same compound, the “Population Healthy Nuclei (%)” value [5] was 86.12% and 47.73%, the “Population Hoechst High Intensity Objects (%)” value [5] was 0% and 0.56% and the “Population Mitochondria Different-Phenotype (%)” value [5] was 20.57% and 32.14%. The “Population Mitotic Cells (%)” value [5] was 90.62% and 78.16%, the “Population Normal (%)” value [5] was 100% and 99.44% and the “Population Apoptotic (%)” value [6] was 22.83% and 17.39%. The “Population Fragmented Nuclei (%)” value [6] was 1.92%, the “Population Healthy Nuclei (%)” value [6] was 77.76% and 53.85% and the “Population Hoechst High Intensity Objects (%)” value [6] was 0.32% and 0%. The “Population Mitochondria Different-Phenotype (%)” value [6] was 45.27% and 57.14%, the “Population Mitotic Cells (%)” value [6] was 77.17% and 82.61% and the “Population Normal (%)” value [6] was 99.68% and 100%. For the same compound, the “Population Pyknosed Nuclei (%)” value [6] was 20.32% and 44.23%.

For `C=CC(=O)Nc1cc(Nc2nccc(-n3cc(CN(C)C)c(-c4ccccc4)n3)n2)c(OC)cc1N1CCOCC1` [LAZERTINIB], the “Population Apoptotic (%)” value [1] was 14.72% and 15.96%, the “Population Fragmented Nuclei (%)” value [1] was 1.35% and 8.26% and the “Population Hoechst High Intensity Objects (%)” value [1] was 0.67% and 0%. The “Population Membrane Permeable-Phenotype (%)” value [1] was 0.77% and 5.88%, the “Population Mitochondria Different-Phenotype (%)” value [1] was 33.85% and 11.76% and the “Population Mitotic Cells (%)” value [1] was 85.28% and 84.04%. The “Population Normal (%)” value [1] was 99.33% and 100%, the “Population Pyknosed Nuclei (%)” value [1] was 54.88% and 77.69% and the “Population Tubulin-Different-Phenotype (%)” value [1] was 31.54% and 82.35%. The “Total Cell Count” value [1] was 299 and 121, the “Population Apoptotic (%)” value [2] was 22.22% and 29.59% and the “Population Fragmented Nuclei (%)” value [2] was 3.83% and 10%. The “Population Healthy Nuclei (%)” value [2] was 22.97% and 8.33%, the “Population Hoechst High Intensity Objects (%)” value [2] was 0.48% and 0% and the “Population Membrane Permeable-Phenotype (%)” value [2] was 0%. For the same compound, the “Population Mitochondria Different-Phenotype (%)” value [2] was 47.92% and 60%, the “Population Mitotic Cells (%)” value [2] was 77.78% and 70.41% and the “Population Normal (%)” value [2] was 99.52% and 100%. For the same compound, the “Population Pyknosed Nuclei (%)” value [2] was 73.21% and 81.67%, the “Population Tubulin-Different-Phenotype (%)” value [2] was 75% and 80% and the “Total Cell Count” value [2] was 210 and 120. The “Population Apoptotic (%)” value [3] was 15.83% and 31.58%, the “Population Fragmented Nuclei (%)” value [3] was 1.82% and 4.92% and the “Population Hoechst High Intensity Objects (%)” value [3] was 0.45% and 0%. For the same compound, the “Population Membrane Permeable-Phenotype (%)” value [3] was 3.41% and 4.76%, the “Population Mitochondria Different-Phenotype (%)” value [3] was 36.18% and 52.38% and the “Population Mitotic Cells (%)” value [3] was 84.17% and 68.42%. The “Population Normal (%)” value [3] was 99.55% and 100%, the “Population Pyknosed Nuclei (%)” value [3] was 31.59% and 77.87% and the “Population Tubulin-Different-Phenotype (%)” value [3] was 50.85% and 47.62%. For the same compound, the “Population Apoptotic (%)” value [4] was 46.43% and 51.06%, the “Population Fragmented Nuclei (%)” value [4] was 3.95% and 6.25% and the “Population Healthy Nuclei (%)” value [4] was 22.37% and 9.82%. For the same compound, the “Population Hoechst High Intensity Objects (%)” value [4] was 1.3% and 0%, the “Population Membrane Permeable-Phenotype (%)” value [4] was 1.96% and 0% and the “Population Mitotic Cells (%)” value [4] was 53.57% and 48.94%. The “Population Normal (%)” value [4] was 98.7% and 100%, the “Population Pyknosed Nuclei (%)” value [4] was 73.68% and 83.93% and the “Population Tubulin-Different-Phenotype (%)” value [4] was 100% and 54.55%. The “Total Cell Count” value [4] was 231 and 112, the “Population Apoptotic (%)” value [5] was 12.5% and 24.32% and the “Population Fragmented Nuclei (%)” value [5] was 3.16% and 5.04%. For the same compound, the “Population Healthy Nuclei (%)” value [5] was 82.41% and 41.73%, the “Population Hoechst High Intensity Objects (%)” value [5] was 0.11% and 1.42% and the “Population Membrane Permeable-Phenotype (%)” value [5] was 7.11% and 0%. The “Population Mitochondria Different-Phenotype (%)” value [5] was 43.78% and 63.79%, the “Population Mitotic Cells (%)” value [5] was 87.5% and 75.68% and the “Population Normal (%)” value [5] was 99.89% and 98.58%. For the same compound, the “Population Apoptotic (%)” value [6] was 50% and 19.23%, the “Population Fragmented Nuclei (%)” value [6] was 1.89% and 5.38% and the “Population Healthy Nuclei (%)” value [6] was 64.67% and 34.62%. For the same compound, the “Population Hoechst High Intensity Objects (%)” value [6] was 0%, the “Population Membrane Permeable-Phenotype (%)” value [6] was 9.27% and 0% and the “Population Mitochondria Different-Phenotype (%)” value [6] was 73.66% and 40%. For the same compound, the “Population Mitotic Cells (%)” value [6] was 50% and 80.77%, the “Population Normal (%)” value [6] was 100% and the “Population Pyknosed Nuclei (%)” value [6] was 33.44% and 60%. The “Total Cell Count” value [6] was 317 and 130.
